From ChEMBL document CHEMBL1138855, “Topomimetics of amphipathic beta-sheet and helix-forming bactericidal peptides neutralize lipopolysaccharide endotoxins” (J Med Chem, 2006) come the findings set out here.

Structures are written as SMILES. Calls of active or inactive are those of the source. The calls are words filed in the database; no cut-off is given here.

For orientation: IC50 means the point on the concentration scale where inhibition reaches its midpoint.

In assay [1] the test system is Klebsiella pneumoniae. In words: Antibacterial activity against Klebsiella pneumoniae assessed as LPS neutralisation by LAL assay at 5 uM. The class given is functional, organism-based.
In assay [2] the test system is Salmonella typhimurium. In words: Antibacterial activity against Salmonella Typhimurium assessed as LPS neutralisation by LAL assay at 5 uM. The class given is functional, organism-based. The settings on record: Salmonella enterica subsp. enterica serovar Typhimurium.
Assay [3] has as its system Escherichia coli. In words: Antibacterial activity against Escherichia coli 055:B5 assessed as LPS neutralisation at 5 uM by LAL assay. The class given is functional, organism-based.
For assay [4], the system named is Pseudomonas aeruginosa. The assay is described as follows: Antibacterial activity against Pseudomonas aeruginosa assessed as LPS neutralisation at 5 uM by LAL assay. In kind it is functional, organism-based.
The subject of assay [5] is Escherichia coli. The assay is described as follows: Antibacterial activity against Escherichia coli 0111:B4 assessed as LPS neutralisation at 5 uM by LAL assay. In kind it is functional, organism-based.
Assay [6] concerns Klebsiella pneumoniae. The assay is described as follows: Antibacterial activity against Klebsiella pneumoniae assessed as LPS neutralisation by LAL assay. In kind it is functional, organism-based. The method in brief:
(§1)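 LPS was used at 0.04 units: 0.01 ng for E. coli 055:B5, 0.01 ng for E. coli 0111:B4, 0.003 ng for K. pneumoniae, 0.01 ng for P. aeruginosa, 0.03 ng for S. typhimurium and 0.03 ng for S. marcescens. IC50 came from sigmoidal fits of dose-response curves.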

For assay [7], the system named is Salmonella typhimurium. The assay is described as follows: Antibacterial activity against Salmonella Typhimurium assessed as LPS neutralisation by LAL assay. The class given is functional, organism-based, Salmonella enterica subsp. enterica serovar Typhimurium. Particulars: Salmonella enterica. A digest of the protocol:
as §1

Assay [8] has as its system Mus musculus. In words: Survival of Escherichia coli 055:B5 LPS-challenged C57/BL6 mouse at 5 mg/kg, ip after 120 hrs relative 10 control. The class given is functional, organism-based. Set-up: dose 5 mg/kg. The method in brief: (§2)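 Male C57/BL6 mice (n = 4–8/group) received a lethal LPS dose: 500 µg for E. coli 0111:B4, 600 µg for E. coli 055:B5 and 600 µg for Salmonella. LPS was premixed with compound in 2% DMSO v/v for 30 min, then injected i.p. Controls got DMSO alone or compound alone. Survival was followed for up to 120 h, and mean survival time was compared by Student's t-test.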

Assay [9] has as its system Escherichia coli. The assay is described as follows: Antibacterial activity against Escherichia coli 0111:B4 assessed as LPS neutralisation by LAL assay. The class given is functional, organism-based. A digest of the protocol: as §1
Assay [10] deals with Mus musculus. In words: Survival of Escherichia coli 0111:B4 LPS-challenged C57/BL6 mouse at 50 mg/kg, ip after 120 hrs relative to control. The class given is functional. The settings on record: route intraperitoneal. The method in brief:
as §2

Assay [11] deals with Mus musculus. The assay is described as follows: Survival of Salmonella LPS-challenged C57/BL6 mouse at 50 mg/kg, ip after 120 hrs relative to control. In kind it is functional. Particulars: route intraperitoneal. The method in brief:
as §2

The subject of assay [12] is Pseudomonas aeruginosa. In words: Antibacterial activity against Pseudomonas aeruginosa assessed as LPS neutralisation by LAL assay. In kind it is functional, organism-based. The method in brief: as §1
Assay [13] deals with Escherichia coli. The assay is described as follows: Antibacterial activity against Escherichia coli 055:B5 assessed as LPS neutralisation by LAL assay. The class given is functional, organism-based. The method in brief: as §1
For assay [14], the system named is Mus musculus. In words: Survival of Escherichia coli 055:B5 LPS-challenged C57/BL6 mouse at 50 mg/kg, ip after 120 hrs relative to control. The settings on record: route intraperitoneal. The class given is functional. The method in brief: as §2

Take `CC(C)(C)c1cc2c(OCC(=O)NCCCn3cncn3)c(c1)Cc1cc(C(C)(C)C)cc(c1OCC(=O)NCCCn1cncn1)Cc1cc(C(C)(C)C)cc(c1OCC(=O)NCCCn1cncn1)Cc1cc(C(C)(C)C)cc(c1OCC(=O)NCCCn1cncn1)C2`: the outcome in the assay with Klebsiella pneumoniae [1], in the assay with Salmonella typhimurium [2], in the assay on Escherichia coli [3], in the assay on Pseudomonas aeruginosa [4] and in the assay on Escherichia coli [5] was inactive.
`CC(C)(C)c1cc2c(OCCCCNC(=N)N)c(c1)Cc1cc(C(C)(C)C)cc(c1OCCCCNC(=N)N)Cc1cc(C(C)(C)C)cc(c1OCCCCNC(=N)N)Cc1cc(C(C)(C)C)cc(c1OCCCCNC(=N)N)C2`: the IC50 in the assay on Klebsiella pneumoniae [6] was 1000 nM; in the assay on Salmonella typhimurium [7] it was 600 nM; in the assay with Escherichia coli [9] it was 700 nM; with Pseudomonas aeruginosa [12], 1500 nM; in the assay on Escherichia coli [13] it was 40 nM. The result in the assay with Mus musculus [8] was inactive. Also, the survival at 50 mg/kg with Mus musculus [10] was found to be 100%; in the assay on Mus musculus [11], 60%; with Mus musculus [14], 40%.
